Active and inactive are the calls of the source.
Columns and labels:
[1] = species: Cavia porcellus; test: Negative inotropic activity in guinea pig left atrium at 100 uM; type: functional, Cardiac atrium; conditions: in the assay text read “50 uM” for “100 uM”
Summary of the method: (§1)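 Guinea-pig left atria driven at 1 Hz (0.6-0.8 ms pulses, about 50% threshold voltage) in PSS, 35 °C, pH 7.4, 95% O2/5% CO2. Isometric tension recorded. Cumulative concentrations 0.01-100 μM in DMSO (≤0.3%), each to steady state. Percent decrease in developed tension, n = 4-6. EC50 by Probit analysis.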

[2] = species: Cavia porcellus; test: Vasorelaxant activity assessed as inhibition of calcium-induced contraction of potassium ion-depolarized guinea pig aortic strips at 100 uM; type: functional, Aorta; design: scale not given: the % may be the effect or the level left
Summary of the method: (§2)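 Helicoidal guinea-pig aortic strips in aerated PSS at 35 °C, contracted with 80 mM KCl (K+ substituted for Na+). At plateau (about 45 min), compounds added cumulatively at 0.1-500 μM in DMSO vehicle. Relaxation measured isometrically. IC50 by Probit analysis, n = 6-8.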

[3] = species: Cavia porcellus; test: Negative inotropic activity in guinea pig left atrium; type: functional; conditions: Cardiac atrium; summary of the method: as §1
[4] = species: Cavia porcellus; test: Negative chronotropic activity in guinea pig right atrium at 100 uM; type: functional, Cardiac atrium; conditions: in the assay text read “50 uM” for “100 uM”
Summary of the method: (§3)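 Spontaneously beating guinea-pig right atria in PSS, 35 °C, pH 7.4, 95% O2/5% CO2. Cumulative concentrations 0.01-100 μM in DMSO (≤0.3% in bath), each to steady state. Rate decrease taken as percent of control (pretreatment 170-195 beats/min), n = 6-8. EC30 by Probit analysis.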

[5] = species: Cavia porcellus; test: Vasorelaxant activity assessed as inhibition of calcium-induced contraction of potassium ion-depolarized guinea pig aortic strips at 50 uM; type: functional, Aorta; design: scale not given: the % may be the effect or the level left; summary of the method: as §2
[6] = molecular target: T1, Voltage-dependent L-type calcium channel subunit alpha-1C (Rattus norvegicus, UniProt P22002); test: Inhibition of [3H]diltiazem binding to Sprague-Dawley rat cardiomyocytes at 100 uM relative to control; conditions: read-out: Activity
T1 sequence (P22002 whole entry, the tested form may be a part): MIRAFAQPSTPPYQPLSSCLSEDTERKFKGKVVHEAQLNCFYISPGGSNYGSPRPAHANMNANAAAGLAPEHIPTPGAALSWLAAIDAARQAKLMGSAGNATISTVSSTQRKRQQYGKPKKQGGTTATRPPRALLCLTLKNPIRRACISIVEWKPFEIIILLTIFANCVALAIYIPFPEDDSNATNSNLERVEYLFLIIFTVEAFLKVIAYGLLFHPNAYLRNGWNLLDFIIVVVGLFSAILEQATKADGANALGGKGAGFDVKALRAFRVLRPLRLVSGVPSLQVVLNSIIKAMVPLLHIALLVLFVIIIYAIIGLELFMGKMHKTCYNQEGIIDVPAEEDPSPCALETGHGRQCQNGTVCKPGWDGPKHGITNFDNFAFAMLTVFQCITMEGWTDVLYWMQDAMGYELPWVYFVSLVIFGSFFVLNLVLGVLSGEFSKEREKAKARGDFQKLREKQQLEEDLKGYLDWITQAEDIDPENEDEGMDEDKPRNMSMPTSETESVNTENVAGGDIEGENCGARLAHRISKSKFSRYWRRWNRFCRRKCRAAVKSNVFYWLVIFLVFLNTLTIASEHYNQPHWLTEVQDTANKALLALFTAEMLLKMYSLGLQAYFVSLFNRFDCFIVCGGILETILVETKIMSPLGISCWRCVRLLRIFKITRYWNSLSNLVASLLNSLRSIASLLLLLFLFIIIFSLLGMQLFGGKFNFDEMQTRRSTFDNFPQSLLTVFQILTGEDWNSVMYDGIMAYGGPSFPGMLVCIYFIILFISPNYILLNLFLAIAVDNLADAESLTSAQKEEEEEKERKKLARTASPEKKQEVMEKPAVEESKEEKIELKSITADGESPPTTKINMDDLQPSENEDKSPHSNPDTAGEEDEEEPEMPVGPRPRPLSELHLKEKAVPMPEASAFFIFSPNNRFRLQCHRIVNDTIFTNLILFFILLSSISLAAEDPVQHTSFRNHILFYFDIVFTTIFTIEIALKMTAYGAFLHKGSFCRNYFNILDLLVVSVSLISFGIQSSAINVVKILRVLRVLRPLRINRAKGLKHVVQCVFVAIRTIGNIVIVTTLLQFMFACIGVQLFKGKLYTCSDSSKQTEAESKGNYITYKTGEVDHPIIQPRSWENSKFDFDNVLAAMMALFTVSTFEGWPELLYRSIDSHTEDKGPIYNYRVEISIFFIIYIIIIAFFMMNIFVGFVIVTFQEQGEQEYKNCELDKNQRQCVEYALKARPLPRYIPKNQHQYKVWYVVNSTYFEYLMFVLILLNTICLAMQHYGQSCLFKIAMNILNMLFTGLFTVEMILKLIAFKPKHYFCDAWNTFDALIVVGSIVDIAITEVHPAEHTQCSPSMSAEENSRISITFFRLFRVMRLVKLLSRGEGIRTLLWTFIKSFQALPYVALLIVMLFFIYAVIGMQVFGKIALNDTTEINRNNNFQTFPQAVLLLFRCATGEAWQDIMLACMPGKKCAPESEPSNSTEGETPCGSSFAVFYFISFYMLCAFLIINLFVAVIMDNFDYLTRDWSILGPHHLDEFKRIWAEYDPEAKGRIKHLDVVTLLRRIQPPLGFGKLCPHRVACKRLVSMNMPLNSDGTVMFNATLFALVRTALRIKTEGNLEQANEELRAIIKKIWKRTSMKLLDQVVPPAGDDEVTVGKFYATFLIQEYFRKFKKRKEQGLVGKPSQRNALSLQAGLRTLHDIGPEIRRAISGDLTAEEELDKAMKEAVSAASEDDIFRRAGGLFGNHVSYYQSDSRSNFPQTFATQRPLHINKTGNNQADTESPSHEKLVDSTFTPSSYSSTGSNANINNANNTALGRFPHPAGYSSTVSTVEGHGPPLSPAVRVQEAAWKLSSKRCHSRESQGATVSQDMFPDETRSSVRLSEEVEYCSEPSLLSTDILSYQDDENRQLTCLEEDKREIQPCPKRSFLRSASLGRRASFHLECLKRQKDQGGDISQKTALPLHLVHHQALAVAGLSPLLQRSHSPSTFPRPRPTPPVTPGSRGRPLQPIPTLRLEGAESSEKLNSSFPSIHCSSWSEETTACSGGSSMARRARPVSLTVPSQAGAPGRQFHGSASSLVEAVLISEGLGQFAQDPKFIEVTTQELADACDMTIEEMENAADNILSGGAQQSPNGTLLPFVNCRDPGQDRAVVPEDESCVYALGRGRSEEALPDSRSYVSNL
Summary of the method: (§4)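 Cardiomyocytes from male Sprague-Dawley rats, isolated by Langendorff perfusion and stored frozen (200 μg per tube). Incubated with 5 nM [3H]diltiazem and test ligand (0.1 nM-100 μM) in 50 mM Tris pH 7.4, 25 °C, 90 min. Bound ligand separated by filtration. Nonspecific binding with 100 μM diltiazem. Triplicates. pIC50 from sigmoidal fit; Ki by Cheng-Prusoff.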

[7] = species: Cavia porcellus; test: Cardiac activity in guinea pig heart measured as decrease in left ventricular pressure at 1 uM relative to control; type: functional; design: scale not given: the % may be the effect or the level left
Summary of the method: (§5)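 Langendorff-perfused isolated hearts from female guinea-pigs (300-400 g). Compounds given cumulatively at 0.001-1 μM, each step held to steady state (about 30 min). Read-outs: surface ECG (PR interval, heart rate), intraventricular balloon +(dP/dt)max and coronary perfusion pressure. Results given as percent change from basal at 1 μM, mean ± SEM.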

[8] = species: Cavia porcellus; test: Cardiac activity in guinea pig heart measured as prolongation of atrioventricular conduction time at 1 uM relative to control; type: functional; summary of the method: as §5
[9] = species: Cavia porcellus; test: Negative inotropic activity in guinea pig left ventricular papillary muscle; type: functional; conditions: Muscle tissue
[10] = species: Cavia porcellus; test: Antagonist activity against calcium channel assessed as inhibition of calcium-induced contraction of potassium ion-depolarized guinea pig ileum longitudinal smooth muscle at 100 uM; type: functional; design: scale not given: the % may be the effect or the level left
Summary of the method: (§6)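 Guinea-pig ileum longitudinal smooth muscle segments (2 cm) held at 300-400 mg resting tension, 37 °C, in oxygenated (100% O2) Hepes-buffered PSS at pH 7.4. Isometric contraction recorded. Inhibition expressed as percentage of control. Probit log concentration–response analysis, n = 6-8.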

[11] = species: Cavia porcellus; test: Cardiac activity in guinea pig heart measured as decrease in heart rate at 1 uM by ECG relative to control; type: functional; design: scale not given: the % may be the effect or the level left; summary of the method: as §5
[12] = species: Cavia porcellus; test: Negative inotropic activity in guinea pig left ventricular papillary muscle at 1 uM; type: functional, Muscle tissue
[13] = species: Cavia porcellus; test: Negative chronotropic activity in guinea pig right atrium at 10 uM; type: functional, Cardiac atrium; summary of the method: as §3
[14] = species: Cavia porcellus; test: Negative inotropic activity in guinea pig left atrium at 50 uM; type: functional, Cardiac atrium; summary of the method: as §1
[15] = species: Cavia porcellus; test: Cardiac activity in guinea pig heart measured as decrease in coronary perfusion pressure at 1 uM relative to control; type: functional; summary of the method: as §5
[16] = species: Cavia porcellus; test: Antagonist activity against calcium channel assessed as inhibition of calcium-induced contraction of potassium ion-depolarized guinea pig ileum longitudinal smooth muscle; type: functional; summary of the method: as §6
[17] = species: Cavia porcellus; test: Antagonist activity against calcium channel assessed as inhibition of carbachol-induced tonic contraction of guinea pig ileum longitudinal smooth muscle; type: functional
Summary of the method: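 Guinea-pig ileum longitudinal smooth muscle segments (2 cm), 300-400 mg resting tension, 37 °C, oxygenated Hepes-buffered PSS at pH 7.4, equilibrated 1 h. Two control carbachol curves run 30 min apart. Test agent (10 μM) added 30 min before the carbachol curve. Isometric inhibition expressed as percent of control.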

[18] = species: Cavia porcellus; test: Negative chronotropic activity in guinea pig right atrium at 5 uM; type: functional, Cardiac atrium; summary of the method: as §3
[19] = species: Cavia porcellus; test: Negative inotropic activity in guinea pig left ventricular papillary muscle at 500 uM; type: functional, Muscle tissue
[20] = species: Cavia porcellus; test: Negative inotropic activity in guinea pig left atrium at 1 uM; type: functional, Cardiac atrium; summary of the method: as §1
[21] = species: Cavia porcellus; test: Cardiac activity in guinea pig heart measured as increase in coronary perfusion pressure at 1 uM relative to control; type: functional; summary of the method: as §5
[22] = species: Cavia porcellus; test: Antagonist activity against calcium channel assessed as inhibition of calcium-induced contraction of potassium ion-depolarized guinea pig ileum longitudinal smooth muscle at 10 uM; type: functional; design: scale not given: the % may be the effect or the level left; summary of the method: as §6
[23] = species: Cavia porcellus; test: Negative inotropic activity in guinea pig left atrium at 5 uM; type: functional, Cardiac atrium; summary of the method: as §1
[24] = species: Cavia porcellus; test: Negative inotropic activity in guinea pig left ventricular papillary muscle at 10 uM; type: functional, Muscle tissue
[25] = species: Cavia porcellus; test: Vasorelaxant activity assessed as inhibition of calcium-induced contraction of potassium ion-depolarized guinea pig aortic strips; type: functional; conditions: Aorta; summary of the method: as §2
[26] = molecular target: T1, Voltage-dependent L-type calcium channel subunit alpha-1C; test: Inhibition of [3H]diltiazem binding to Sprague-Dawley rat cardiomyocytes at 10 nM relative to control; conditions: read-out: Activity; summary of the method: as §4
[27] = species: Cavia porcellus; test: Negative inotropic activity in guinea pig left atrium at 10 uM; type: functional, Cardiac atrium; summary of the method: as §1
[28] = species: Cavia porcellus; test: Negative chronotropic activity in guinea pig right atrium at 50 uM; type: functional, Cardiac atrium; summary of the method: as §3
[29] = species: Cavia porcellus; test: Antagonist activity against calcium channel assessed as inhibition of calcium-induced contraction of potassium ion-depolarized guinea pig ileum longitudinal smooth muscle at 500 uM; type: functional; design: scale not given: the % may be the effect or the level left; summary of the method: as §6

SMILES	EC50 [3] [µM]	Activity [2] [%]	Activity [5] [%]	Activity [7] [%]	Activity [8] [%]	Activity [11]	Activity [13] [%]	Activity [14] [%]	also measured
CC(C)(C)N(OC(=O)c1ccccc1)C(=O)C(F)(F)F	6.13	10							Activity [1]: 52%; Activity [4]: 7%
COC(=O)c1c(-c2c(Cl)cccc2Cl)noc1C	0.92		30	31	14	4%	13	84	inhibition at 100 µM [6]: 59.6%; EC50 [9]: 0.036 µM; Activity [10]: 99%; Activity [12]: 87%; Activity [15]: inactive; EC50 [16]: 6.65 µM; IC50 [17]: 33.7 µM
O=C(O)[C@@H]1CCCN1S(=O)(=O)c1ccccc1	0.91		3					66	Activity [18]: 22%
C[C@H]1CC(=O)[C@](C)(CC(=O)c2ccc(Cl)cc2)C(=O)C1	7.51	16					2	78	
CSC1=NCCCN1S(=O)(=O)c1ccc(Cl)cc1	1.33	57					5		Activity [27]: 92%; IC50 [25]: 25.1 µM
CO/N=C/c1c(Sc2ccccc2C(=O)OC)nc2sccn12	0.9		9					63	Activity [28]: 13%

Compounds with a lower EC50 [3], results first:

EC50 [3] [µM]	SMILES	Activity [2] [%]	Activity [5] [%]	Activity [7] [%]	Activity [8] [%]	Activity [11]	Activity [13] [%]	Activity [14] [%]	also measured
0.04	CCOC1(c2ccc(Br)cc2)SC=C(C)n2c1noc2=O (configuration not stated)	19		3	32	14%			Activity [19]: 2%; Activity [4]: 5%; Activity [10]: 3%; Activity [20]: 77%; Activity [15]: 9%; IC50 [17]: 40 µM
0.31	O=S(=O)(c1ccc(Cl)cc1)N1CCC[C@@H]1c1cccs1	74		6	20	inactive	4		Activity [21]: 17%; Activity [22]: 90%; EC50 [9]: 1.38 µM; Activity [23]: 84%; Activity [24]: 93%; EC50 [16]: 1.18 µM; IC50 [25]: 5.62 µM; inhibition at 0.01 µM [26]: -24.8%; IC50 [17]: 8.21 µM
0.07	CCO[C@]1(c2ccc(Br)cc2)SC=C(C)n2c1noc2=O	11					16		Activity [20]: 58%
0.36	O=S(=O)(c1ccc(Br)cc1)N1CCCCCC1	33						91	Activity [28]: 4%
0.4	CC(=O)c1ccccc1N1C(=O)CSCC1=O		5	17	15	14%		61	Activity [29]: 55%; EC50 [9]: 0.066 µM; Activity [24]: 89%; Activity [15]: 6%; EC50 [16]: 124 µM; Activity [28]: 3%; Activity [17]: inactive

Reference: ChEMBL document CHEMBL1146021, “Calcium channel antagonists discovered by a multidisciplinary approach” (J Med Chem, 2006)
